From ChEMBL document CHEMBL1806449, “A class of Trp-Trp-AA-OBzl: Synthesis, in vitro anti-proliferation/in vivo anti-tumor evaluation, intercalation-mechanism investigation and 3D QSAR analysis” (Eur J Med Chem, 2011)
The source made the active and inactive calls. No cut-off for these calls is given here. Peptide text beside a SMILES is read from it. * marks the point of attachment. OBn = c1ccc(CO*)cc1

Legend:
CCRF S-180 [1] = assay: Antitumor activity against mouse S180 cells xenografted in ICR mouse assessed as tumor growth inhibition at 8.9 umol/kg, ip administered 1 day after tumor inoculation qd for 7 days; type: functional; conditions: CCRF S-180, ip, read-out: GI
Outline: (§1)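 Male ICR mice 10–12 weeks; S180 from ascites serially transplanted weekly; 1×10^7 viable cells in 0.2 ml NS implanted s.c. at right oxter; 24 h later randomized (10 per group); daily i.p. 8.9, 0.89 or 0.089 µmol/kg/day in 0.2 ml NS, 7 days; NS and cytarabine controls; sacrificed 24 h after last dose; inhibition % = [1−(Tw/Cw)]×100.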

Mus musculus [2] = assay: Acute toxicity in ICR mouse assessed as mortality at 500 mg/kg, ip administered qd for 7 days; type: organism-based; parameters: dose 500 mg/kg, route intraperitoneal; conditions: in vivo, 168 h
Mus musculus [3] = assay: Acute toxicity in ICR mouse assessed as apparent changes in any organ at 500 mg/kg, ip administered qd for 7 days; type: organism-based; parameters: dose 500 mg/kg, route intraperitoneal; conditions: in vivo, 168 h
Mus musculus [4] = assay: Toxicity in ICR mouse xenografted with mouse S180 cells assessed as effect on liver weight at 8.9 umol/kg; type: organism-based, CCRF S-180; conditions: in vivo
Outline: (§2)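 S180-bearing male ICR mice (10–12 weeks; 1×10^7 cells s.c. right oxter; 12 per group), daily i.p. 8.9 µmol/kg for seven days starting 24 h after implantation; NS, cytarabine and doxorubicin controls; liver, brain, kidney weights, spleen index and body-weight gain recorded.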

Mus musculus [5] = assay: Acute toxicity in ICR mouse assessed as tremors at 500 mg/kg, ip administered qd for 7 days; type: organism-based; parameters: dose 500 mg/kg, route intraperitoneal; conditions: in vivo, 168 h
Mus musculus [6] = assay: Acute toxicity in ICR mouse assessed as supination at 500 mg/kg, ip administered qd for 7 days; type: organism-based; parameters: dose 500 mg/kg, route intraperitoneal; conditions: in vivo, 168 h
H22 = assay: Antiproliferative activity against mouse H22 cells after 48 hrs by MTT assay; type: functional, cell-based; conditions: H22, 48 h
B16 = assay: Antiproliferative activity against mouse B16 cells after 48 hrs by MTT assay; type: functional, cell-based; conditions: B16, 48 h
Mus musculus [7] = assay: Acute toxicity in ICR mouse assessed as jumping at 500 mg/kg, ip administered qd for 7 days; type: organism-based; parameters: dose 500 mg/kg, route intraperitoneal; conditions: in vivo, 168 h
CCRF S-180 [8] = assay: Antiproliferative activity against mouse S180 cells after 48 hrs by MTT assay; type: functional, cell-based; conditions: CCRF S-180, 48 h
Mus musculus [9] = assay: Toxicity in ICR mouse xenografted with mouse S180 cells assessed as effect on brain weight at 8.9 umol/kg; type: organism-based, CCRF S-180; conditions: in vivo; outline: as §2
K562 = assay: Antiproliferative activity against human K562 cells after 48 hrs by MTT assay; type: functional, cell-based; conditions: K562, 48 h
HepG2 = assay: Antiproliferative activity against human HepG2 cells after 48 hrs by MTT assay; type: functional, cell-based; conditions: HepG2, 48 h
Mus musculus [10] = assay: Acute toxicity in ICR mouse assessed as tetanus at 500 mg/kg, ip administered qd for 7 days; type: organism-based; parameters: dose 500 mg/kg, route intraperitoneal; conditions: in vivo, 168 h
[11] = Acute toxicity in ip dosed ICR mouse assessed as lethal dose; type: organism-based; conditions: in vivo
Outline: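 Male ICR mice, 24 weeks old, got a single i.p. injection of 500 mg/kg in 0.2 ml NS (normal saline). They were watched for 7 days for neurotoxic behaviour (tremor, twitch, jumping, tetanus, supination) and for death.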

Mus musculus [12] = assay: Acute toxicity in ICR mouse assessed as twitch at 500 mg/kg, ip administered qd for 7 days; type: organism-based; parameters: dose 500 mg/kg, route intraperitoneal; conditions: in vivo, 168 h
Mus musculus [13] = assay: Toxicity in ICR mouse xenografted with mouse S180 cells assessed as effect on kidney weight at 8.9 umol/kg; type: organism-based, CCRF S-180; conditions: in vivo; outline: as §2
Mus musculus [14] = assay: Toxicity in ICR mouse xenografted with mouse S180 cells assessed as increase in spleen index at 8.9 umol/kg; type: organism-based, CCRF S-180; conditions: in vivo; outline: as §2
Mus musculus [15] = assay: Toxicity in ICR mouse xenografted with mouse S180 cells assessed as increase in body weight at 8.9 umol/kg; type: organism-based, CCRF S-180; conditions: in vivo; outline: as §2
Nucleic Acid [16] = assay: Binding affinity to double strand calf thymus DNA assessed as melting temperature; type: nucleic-acid assay; conditions: Bos taurus
Outline: (§3)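 CT DNA in PBS pH 7.4, alone or with compound; temperature raised 1 °C/min with absorbance at 279 nm; Tm taken as temperature giving 50% absorbance increase.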

CCRF S-180 [17] = assay: Antitumor activity against mouse S180 cells xenografted in ICR mouse assessed as tumor growth inhibition at 0.89 umol/kg, ip administered 1 day after tumor inoculation qd for 7 days; type: functional; conditions: CCRF S-180, ip, read-out: GI; outline: as §1
CCRF S-180 [18] = assay: Antitumor activity against mouse S180 cells xenografted in ICR mouse assessed as tumor growth inhibition at 0.089 umol/kg, ip qd administered 1 day after tumor inoculation for 7 days; type: functional; conditions: CCRF S-180, ip, read-out: GI; outline: as §1
Nucleic Acid [19] = assay: Binding affinity to calf thymus DNA assessed as increase in DNA viscosity at compound to DNA ratio of 0.36; type: nucleic-acid assay; conditions: Bos taurus
Outline: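 Relative viscosity of CT DNA solutions measured at compound/CT DNA ratios 0–0.36.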

Nucleic Acid [20] = assay: Binding affinity to double stranded calf thymus DNA assessed as change in melting temperature per minute; type: nucleic-acid assay; conditions: Bos taurus; outline: as §3
Mus musculus [21] = assay: Toxicity in ICR mouse xenografted with mouse S180 cells assessed as effect on liver weight at 2 umol/kg; type: organism-based, CCRF S-180; conditions: in vivo
Mus musculus [22] = assay: Toxicity in ICR mouse xenografted with mouse S180 cells assessed as increase in spleen index at 2 umol/kg; type: organism-based, CCRF S-180; conditions: in vivo
Mus musculus [23] = assay: Toxicity in ICR mouse xenografted with mouse S180 cells assessed as effect on kidney weight at 2 umol/kg; type: organism-based, CCRF S-180; conditions: in vivo
Mus musculus [24] = assay: Toxicity in ICR mouse xenografted with mouse S180 cells assessed as effect on brain weight at 2 umol/kg; type: organism-based, CCRF S-180; conditions: in vivo
Mus musculus [25] = assay: Toxicity in ICR mouse xenografted with mouse S180 cells assessed as increase in body weight at 2 umol/kg; type: organism-based, CCRF S-180; conditions: in vivo

Row | SMILES | inhibition in vivo at 8.9 µmol/kg (CCRF S-180 [1]) | Activity (Mus musculus [2]) | Activity (Mus musculus [3]) | Activity (Mus musculus [4]) | Activity (Mus musculus [5]) | Activity (Mus musculus [6]) | IC50 (H22) | IC50 (B16) | Activity (Mus musculus [7]) | IC50 (CCRF S-180 [8]) | Activity (Mus musculus [9]) | IC50 (K562) | IC50 (HepG2) | Activity (Mus musculus [10]) | LD50 [11] | Activity (Mus musculus [12]) | Activity (Mus musculus [13]) | Activity (Mus musculus [14]) | Activity (Mus musculus [15]) | also measured
1 | N[C@@H](Cc1c[nH]c2ccccc12)C(=O)N[C@@H](Cc1c[nH]c2ccccc12)C(=O)N1CCC[C@H]1C(=O)OCc1ccccc1 (H-Trp-Trp-Pro-OBn) | 58% | Non-toxic | Non-toxic | 1.81 g | Non-toxic | Non-toxic | 15.5 µM | 17.2 µM | Non-toxic | 12.5 µM | 0.27 g | 12.9 µM | 14.7 µM | Non-toxic | > 500 mg/kg | Non-toxic | 0.15 g | 8.01 | 10.24 g | 
2 | N[C@@H](Cc1c[nH]c2ccccc12)C(=O)N[C@@H](Cc1c[nH]c2ccccc12)C(=O)N[C@@H](CO)C(=O)OCc1ccccc1 (H-Trp-Trp-Ser-OBn) | 18.1% | Non-toxic | Non-toxic | 1.73 g | Non-toxic | Non-toxic | 46.3 µM | 54.3 µM | Non-toxic | 41.2 µM | 0.28 g | 41.6 µM | 46.6 µM | Non-toxic | > 500 mg/kg | Non-toxic | 0.16 g | 7.59 | 9.95 g | 
3 | C[C@@H](O)[C@H](NC(=O)[C@H](Cc1c[nH]c2ccccc12)NC(=O)[C@@H](N)Cc1c[nH]c2ccccc12)C(=O)OCc1ccccc1 (H-Trp-Trp-Thr-OBn) | 61.2% | Non-toxic | Non-toxic | 1.81 g | Non-toxic | Non-toxic | 14 µM | 16 µM | Non-toxic | 11.8 µM | 0.3 g | 12 µM | 13.7 µM | Non-toxic | > 500 mg/kg | Non-toxic | 0.15 g | 8.21 | 9.99 g | 
4 | N[C@@H](Cc1c[nH]c2ccccc12)C(=O)N[C@@H](Cc1c[nH]c2ccccc12)C(=O)N[C@@H](Cc1ccc(O)cc1)C(=O)OCc1ccccc1 (H-Trp-Trp-Tyr-OBn) | 20.2% | Non-toxic | Non-toxic | 1.78 g | Non-toxic | Non-toxic | 39.6 µM | 36 µM | Non-toxic | 36 µM | 0.27 g | 45.7 µM | 43.2 µM | Non-toxic | > 500 mg/kg | Non-toxic | 0.16 g | 7.5 | 9.76 g | 
5 | CC(C)[C@H](NC(=O)[C@H](Cc1c[nH]c2ccccc12)NC(=O)[C@@H](N)Cc1c[nH]c2ccccc12)C(=O)OCc1ccccc1 (H-Trp-Trp-Val-OBn) | 79.5% | Non-toxic | Non-toxic | 1.89 g | Non-toxic | Non-toxic | 9.97 µM | 11.2 µM | Non-toxic | 8.14 µM | 0.27 g | 8.27 µM | 9.49 µM | Non-toxic | > 500 mg/kg | Non-toxic | 0.15 g | 7.97 | 9.97 g | Tm (Nucleic Acid [16]): 22 °C; inhibition in vivo at 0.89 µmol/kg (CCRF S-180 [17]): 70.2%; inhibition in vivo at 0.089 µmol/kg (CCRF S-180 [18]): 41.7%; Activity (Nucleic Acid [19]): Active; ΔTm (Nucleic Acid [20]): 1 °C
6 | Nc1ccn([C@@H]2O[C@H](CO)[C@@H](O)[C@@H]2O)c(=O)n1 [CYTARABINE] | 31.9% |  |  |  |  |  | 26 µM | 30.6 µM |  | 25.4 µM |  | 24.3 µM | 26.2 µM |  |  |  |  |  |  | Activity (Mus musculus [21]): 1.62 g; Activity (Mus musculus [22]): 7.5; Activity (Mus musculus [23]): 0.16 g; inhibition in vivo at 0.89 µmol/kg (CCRF S-180 [17]): 20.6%; inhibition in vivo at 0.089 µmol/kg (CCRF S-180 [18]): 7.86%; Activity (Mus musculus [24]): 0.29 g; Activity (Mus musculus [25]): 7.12 g
7 | COc1cccc2c1C(=O)c1c(O)c3c(c(O)c1C2=O)C[C@@](O)(C(=O)CO)C[C@@H]3O[C@H]1C[C@H](N)[C@H](O)[C@H](C)O1 [DOXORUBICIN] | 48.2% |  |  |  |  |  | 36.5 µM | 21.5 µM |  | 29.2 µM |  | 17.2 µM | 17.5 µM |  |  |  |  |  |  | Activity (Mus musculus [21]): 1.61 g; Activity (Mus musculus [22]): 7.31; Activity (Mus musculus [23]): 0.15 g; Activity (Mus musculus [24]): 0.25 g; Activity (Mus musculus [25]): 6.12 g
